ChEMBL document CHEMBL1140884, “Oligodeoxyribonucleotide-based antagonists for Toll-like receptors 7 and 9” (2009)
Calls of active or inactive are those of the source. No cut-off for these calls is given here.

Tests used:
Mus musculus [1] = assay: Inhibition of 5'-TCTGACRTTCT-X-TCTTRCAGTCT-3'-induced IP10 production in C57BL/6 mouse treated 72 hrs before induction at 10 mg/kg, sc; assay type: functional; settings: C57BL/6, sc, route subcutaneous
Procedure, shortened: (§1)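 Female C57BL/6 mice (n=3) received antagonist 10 mg/kg sc in the right flank. After 72 h, TLR9 agonist 0.25 mg/kg sc was given in the left flank. Serum was taken 2 h after agonist and cytokines/chemokines were measured by Luminex multiplex assay. Representative of at least three experiments.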

[2] = molecular target: T1, Toll-like receptor 9 (Mus musculus) (UniProt Q9EQU3); assay: Agonist activity at TLR9 in mouse J774 cells assessed as of NF-kappaB activation; assay type: functional, cell-based
T1 sequence (whole entry): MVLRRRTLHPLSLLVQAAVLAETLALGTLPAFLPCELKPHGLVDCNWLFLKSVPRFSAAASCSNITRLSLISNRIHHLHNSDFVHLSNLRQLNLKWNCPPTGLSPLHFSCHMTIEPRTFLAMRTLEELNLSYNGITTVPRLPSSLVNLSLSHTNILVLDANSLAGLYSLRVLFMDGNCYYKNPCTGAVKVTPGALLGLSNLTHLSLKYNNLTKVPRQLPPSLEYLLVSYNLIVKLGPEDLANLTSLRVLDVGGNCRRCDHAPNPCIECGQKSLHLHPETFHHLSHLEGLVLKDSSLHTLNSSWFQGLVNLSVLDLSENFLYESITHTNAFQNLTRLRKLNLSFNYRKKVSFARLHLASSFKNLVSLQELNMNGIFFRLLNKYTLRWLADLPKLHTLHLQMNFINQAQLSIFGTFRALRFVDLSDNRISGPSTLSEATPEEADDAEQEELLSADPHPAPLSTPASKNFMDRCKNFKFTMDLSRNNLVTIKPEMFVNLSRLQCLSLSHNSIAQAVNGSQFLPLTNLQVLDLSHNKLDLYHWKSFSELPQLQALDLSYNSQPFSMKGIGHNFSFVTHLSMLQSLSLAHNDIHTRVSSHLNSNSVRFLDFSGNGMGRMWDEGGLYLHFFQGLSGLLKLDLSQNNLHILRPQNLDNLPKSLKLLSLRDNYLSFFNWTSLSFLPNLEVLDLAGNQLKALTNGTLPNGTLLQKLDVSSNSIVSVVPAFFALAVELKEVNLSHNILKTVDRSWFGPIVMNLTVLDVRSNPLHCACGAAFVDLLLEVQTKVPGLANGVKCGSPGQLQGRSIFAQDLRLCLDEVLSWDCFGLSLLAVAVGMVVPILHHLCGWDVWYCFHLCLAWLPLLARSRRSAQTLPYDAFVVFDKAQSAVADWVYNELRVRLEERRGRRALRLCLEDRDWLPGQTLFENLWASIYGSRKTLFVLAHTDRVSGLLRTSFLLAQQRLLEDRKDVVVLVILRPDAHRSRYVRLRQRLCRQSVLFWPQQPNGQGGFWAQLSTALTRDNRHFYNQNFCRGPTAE
Procedure, shortened: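 Murine J774 macrophages grown in DMEM with 10% FBS and plated at 5×10^6 cells/well. Nuclear extracts taken 1 h after agonist addition. NF-κB detected by EMSA on native polyacrylamide gels with autoradiography.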

Mus musculus [3] = assay: Inhibition of 5'-UGCUGUUCUG-X-GUCUUGUCGU-5'-induced IL12 production in C57BL/6 mouse treated 72 hrs before induction at 10 mg/kg, sc; assay type: functional; settings: C57BL/6, sc, route subcutaneous
Procedure, shortened: (§2)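 Female C57BL/6 mice, 6-8 weeks, n = 3, given antagonist 10 mg/kg sc in the right flank. After 72 h, agonist given sc in the left flank: TLR7/8 RNA agonist at 50 mg/kg or TLR9 agonist at 0.25 mg/kg. Serum collected 2 h after agonist by retro-orbital bleeding; cytokines/chemokines by mouse 20-plex Luminex bead assay.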

Mus musculus [4] = assay: Inhibition of 5'-TCTGACRTTCT-X-TCTTRCAGTCT-3'-induced IL12 production in C57BL/6 mouse treated 72 hrs before induction at 10 mg/kg, sc; assay type: functional; settings: C57BL/6, sc, route subcutaneous; procedure, shortened: as §1
Mus musculus [5] = assay: Inhibition of 5'-UGCUGUUCUG-X-GUCUUGUCGU-5'-induced MCP1 production in C57BL/6 mouse treated 72 hrs before induction at 10 mg/kg, sc; assay type: functional; settings: C57BL/6, sc, route subcutaneous; procedure, shortened: as §2
Mus musculus [6] = assay: Inhibition of 5'-UGCUGUUCUG-X-GUCUUGUCGU-5'-induced IL10 production in C57BL/6 mouse treated 72 hrs before induction at 10 mg/kg, sc; assay type: functional; settings: C57BL/6, sc, route subcutaneous; procedure, shortened: as §2
Mus musculus [7] = assay: Inhibition of 5'-TCTGACRTTCT-X-TCTTRCAGTCT-3'-induced IL12 production in C57BL/6 mouse pretreated before up to 48 hrs of induction at 10 mg/kg, sc; assay type: functional, organism-based; design: dose 10 mg/kg
Procedure, shortened: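 C57BL/6 mice received antagonist or control 10 mg/kg sc, either with TLR9 agonist 0.25 mg/kg sc or up to 48 h before it. Serum IL-12 was measured 2 h after agonist. Two or three independent experiments; mean ± SEM, Student's t test versus PBS.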

Mus musculus [8] = assay: Inhibition of 5'-UGCUGUUCUG-X-GUCUUGUCGU-5'-induced IP10 production in C57BL/6 mouse treated 72 hrs before induction at 10 mg/kg, sc; assay type: functional; settings: C57BL/6, sc, route subcutaneous; procedure, shortened: as §2
Mus musculus [9] = assay: Inhibition of 5'-TCTGACRTTCT-X-TCTTRCAGTCT-3'-induced IL10 production in C57BL/6 mouse treated 72 hrs before induction at 10 mg/kg, sc; assay type: functional; settings: C57BL/6, sc, route subcutaneous; procedure, shortened: as §1
[10] = molecular target: T1, Toll-like receptor 9 (Mus musculus); assay: Antagonist activity in mouse J774 cells assessed as inhibition of 5'-UGCUGUUCUG-X-GUCUUGUCGU-5'-induced NF-kappaB activation
B = assay: Inhibition of 5'-TCTGTCRTTCT-X-TCTTRCTGTCT-5'-induced IL6 secretion in MRL/lpr mouse splenic B cells after 24 hrs by ELISA; assay type: functional, cell-based
Procedure, shortened: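 Splenic B cells from MRL/lpr mice, purified by B-cell isolation kit (>95% B220+), cultured at 5×10^5 cells/200 μL in RPMI-1640 with 10% FBS and penicillin/streptomycin; stimulated with 1 μg/mL TLR9 agonist with or without antagonist at 0.3, 1 or 3 μg/mL, or antagonist 3 μg/mL alone. Supernatants taken at 24 h; IL-6 by sandwich ELISA.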

[11] = molecular target: T1, Toll-like receptor 9 (Mus musculus); assay: Antagonist activity at TLR9 in mouse J774 cells assessed as inhibition of 5'-TCTGACRTTCT-X-TCTTRCAGTCT-3'-induced NF-kappaB activation; assay type: functional, cell-based
Procedure, shortened: (§3)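 J774 cells at 5×10^6 cells/well were preincubated with antagonist for 1 h. Agonist was then added: TLR9 agonist 1 µg/mL, an RNA-based TLR7/8 agonist, or LPS 100 ng/mL. Antagonist was used at 5–40 µg/mL or at the indicated agonist ratios. Nuclear extracts were taken 1 h after agonist and analysed by EMSA.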

[12] = molecular target: T1, Toll-like receptor 9 (Mus musculus); assay: Antagonist activity at TLR9 in mouse J774 cells assessed as inhibition of LPS-induced NF-kappaB activation treated 1 hr before LPS induction; assay type: functional, cell-based; procedure, shortened: as §3

**Q.** Which results are given for CO[C@@H]1[C@H](OP(=O)(S)OC[C@H]2O[C@@H](n3ccc(N)nc3=O)C[C@@H]2OP(=O)(S)OC[C@H]2O[C@@H](n3ccc4c(=O)[nH]c(N)nc43)C[C@@H]2OP(=O)(S)OC[C@H]2O[C@@H](n3cc(C)c(=O)[nH]c3=O)C[C@@H]2OP(=O)(S)OC[C@H]2O[C@@H](n3cc(C)c(=O)[nH]c3=O)C[C@@H]2OP(=O)(S)OC[C@H]2O[C@@H](n3ccc(N)nc3=O)C[C@@H]2OP(=O)(S)OC[C@H]2O[C@@H](n3cc(C)c(=O)[nH]c3=O)C[C@@H]2OP(=O)(S)OC[C@H]2O[C@@H](n3ccc(N)nc3=O)C[C@@H]2OP(=O)(S)OC[C@H]2O[C@@H](n3cc(C)c(=O)[nH]c3=O)C[C@@H]2OP(=O)(S)OC[C@H]2O[C@@H](n3cnc4c(=O)[nH]c(N)nc43)C[C@@H]2OP(=O)(S)OC[C@H]2O[C@@H](n3cc(C)c(=O)[nH]c3=O)C[C@@H]2O)[C@@H](COP(=O)(S)O[C@H]2[C@@H](OC)[C@H](n3cnc4c(=O)[nH]c(N)nc43)O[C@@H]2COP(=O)(S)O[C@H]2C[C@H](n3cc(C)c(=O)[nH]c3=O)O[C@@H]2COP(=O)(S)O[C@H]2C[C@H](n3ccc(N)nc3=O)O[C@@H]2COP(=O)(S)O[C@H]2C[C@H](n3cc(C)c(=O)[nH]c3=O)O[C@@H]2COP(=O)(S)O[C@H]2C[C@H](n3cnc4c(N)ncnc43)O[C@@H]2COP(=O)(S)O[C@H]2C[C@H](n3cc(C)c(=O)[nH]c3=O)O[C@@H]2COP(=O)(S)O[C@@H]2C[C@@H](n3ccc(N)nc3=O)O[C@H]2CO)O[C@H]1n1cnc2c(N)ncnc21 (stereo partly drawn)?
**A.** inhibition in vivo at 10 mg/kg (Mus musculus [1]): ≥ 50%; Activity [2]: inactive; inhibition in vivo at 10 mg/kg (Mus musculus [3]): ≥ 50%; inhibition in vivo at 10 mg/kg (Mus musculus [4]): ≥ 50%; inhibition in vivo at 10 mg/kg (Mus musculus [5]): ≥ 50%; inhibition in vivo at 10 mg/kg (Mus musculus [6]): ≥ 50%; Activity (Mus musculus [7]): Active; inhibition in vivo at 10 mg/kg (Mus musculus [8]): ≥ 50%; inhibition in vivo at 10 mg/kg (Mus musculus [9]): ≥ 50%; Activity [10]: Dose-dependent effect; Activity (B): Dose-dependent effect; Activity [11]: Active; Activity [12]: inactive
